Holding throughout (type): functional
Assay [1] deals with HT-29. The assay is described as follows: Growth inhibition of human HT-29 cells after 72 hrs by CellTiter-Glo reagent based assay. To be noted: HT-29, 72 h. In short, it runs like this: (§1)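 Cancer cell lines (PC3 prostate, HT29 colorectal carcinoma, MDA-MB-231 breast) were screened by quantitative high-throughput screening in whole cells, and CC50 values were derived.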
A general note: ATP-based viability assays read luminescence as a measure of living cells.

Assay [2] has as its system PC-3. In words: Growth inhibition of human PC3 cells after 72 hrs by CellTiter-Glo reagent based assay. As to conditions: PC-3, 72 h. In short, it runs like this:
as §1

In assay [3] the test system is MDA-MB-231. The assay is described as follows: Growth inhibition of human MDA-MB-231 cells after 72 hrs by CellTiter-Glo reagent based assay. As to conditions: MDA-MB-231, 72 h. In short, it runs like this:
as §1

On to `CCN(CCN(C)C)C(=O)CC1=C(C)/C(=C/c2ccc([S+](C)[O-])cc2)c2ccc(F)cc21` (centres undefined), for which the values for the CC50 in assay [1], in assay [2] and in assay [3] were 18.2 µM, over 50 µM and over 50 µM, respectively.

Take `COC(=O)[C@H](Cc1cnc[nH]1)NC(=O)CC1=C(C)/C(=C/c2ccc(SC)cc2)c2ccc(F)cc21`: the CC50 (commonly the concentration at which the toxic effect on the cells reaches its halfway point) in assay [1] was 23 µM; in assay [2], over 50 µM; in assay [3] it was over 50 µM.

Turning to `CCNCCN(CC)C(=O)CC1=C(C)/C(=C/c2ccc([S+](C)[O-])cc2)c2ccc(F)cc21` (centres undefined), the figures for the CC50 in assay [1], in assay [2] and in assay [3] were 18.2 µM, over 50 µM and over 50 µM, respectively.

Turning to `CC1=C(CC(=O)N(C)CCCN(C)C)c2cc(F)ccc2/C1=C\c1ccc([S+](C)[O-])cc1` (centres undefined), the CC50 in assay [1] is 38.9 µM; in assay [2], over 50 µM; in assay [3], over 50 µM.

For the compound `CSc1ccc(/C=C2/C(C)=C(CC(=O)NCc3ccncc3)c3cc(F)ccc32)cc1`, the values for the CC50 in assay [1], in assay [2] and in assay [3] were 4.88 µM, 5.83 µM and 6.46 µM, respectively.

Turning to `CC1=C(CC(=O)NCCN(C)C)c2cc(F)ccc2/C1=C\c1nc2ccccc2s1`, the values for the CC50 in assay [1], in assay [2] and in assay [3] were 1.57 µM, 4.88 µM and 3.63 µM, respectively.

For the compound `CCN(CC)CCN(C)C(=O)CC1=C(C)/C(=C/c2ccc(SC)cc2)c2ccc(F)cc21`, the CC50 in assay [1] was found to be 1.49 µM; in assay [2], 5.65 µM; in assay [3], 3.77 µM.

As for `CSc1ccc(/C=C2/C(C)=C(CC(=O)N(C)CCN(C)S(=O)(=O)c3ccccc3)c3cc(F)ccc32)cc1`, the figures for the CC50 in assay [1], in assay [2] and in assay [3] were 8.82 µM, over 50 µM and over 50 µM, respectively.

For `CC1=C(CC(=O)NCCN2CCCC2)c2cc(F)ccc2/C1=C\c1ccncc1`, the CC50 in assay [1] turned out to be 2.68 µM; in assay [2] it was 10.2 µM; in assay [3], 7.19 µM.

For the compound `CCS(=O)(=O)N(C)CCN(C)C(=O)CC1=C(C)/C(=C/c2ccc([S+](C)[O-])cc2)c2ccc(F)cc21` (centres undefined), the cytotoxic concentration (CC50) in assay [1] was 42.6 µM; in assay [2], over 50 µM; in assay [3], over 50 µM.

Turning to `CC1=C(CC(=O)NCCC(C)C)c2cc(F)ccc2/C1=C\c1ccc([S+](C)[O-])cc1` (centres undefined), the figures for the CC50 in assay [1], in assay [2] and in assay [3] were 17.7 µM, 20.2 µM and 27.7 µM, respectively.

As to `CC1=C(CC(=O)NCc2ccco2)c2cc(F)ccc2/C1=C\c1nc2ccccc2s1`, the values for the CC50 in assay [1], in assay [2] and in assay [3] were 5.48 µM, 26.4 µM and 6.7 µM, respectively.

`COc1cc(/C=C2/C(C)=C(CC(=O)NCCN(C)C)c3cc(F)ccc32)cc(OC)c1OC`: the CC50 in assay [1] stood at 6.22 µM; in assay [2] it was 18.3 µM; in assay [3], 15.1 µM.

For the compound `CNCCN(C)C(=O)CC1=C(C)/C(=C/c2cc(OC)c(OC)c(OC)c2)c2ccc(F)cc21`, the CC50 in assay [1] was determined as 8.05 µM; in assay [2] it was 23.1 µM; in assay [3] it was 17 µM.

For `CSc1ccc(/C=C2/C(C)=C(CC(=O)NCCC3CCCN3C)c3cc(F)ccc32)cc1` (centres undefined), the CC50 in assay [1] was found to be 1.41 µM; in assay [2] it was 4.33 µM; in assay [3], 3.75 µM.

With `CCN(CC)CCNC(=O)CC1=C(C)/C(=C/c2ccc(SC)cc2)c2ccc(F)cc21`, the cytotoxic concentration (CC50) in assay [1] came out at 1.54 µM; in assay [2], 5.45 µM; in assay [3], 4.2 µM.

For the compound `CSc1ccc(/C=C2/C(C)=C(CC(=O)N(C)CCN(C)C(=O)[C@@H](N)C(C)C)c3cc(F)ccc32)cc1`, the CC50 in assay [1] is 3.72 µM; in assay [2] it was 7.08 µM; in assay [3] it was 7.33 µM.

As to `CSc1ccc(/C=C2/C(C)=C(CC(=O)N(C)CCN(C)S(=O)(=O)c3cccc4ccccc34)c3cc(F)ccc32)cc1`, the values for the CC50 in assay [1], in assay [2] and in assay [3] were 16.2 µM, over 50 µM and over 50 µM, respectively.

As for `COc1cc(/C=C2/C(C)=C(CC(=O)NCCN3CCCCC3)c3cc(F)ccc32)cc(OC)c1OC`, the CC50 in assay [1] came out at 4.18 µM; in assay [2], 9.62 µM; in assay [3], 10.4 µM.

Turning to `CSc1ccc(/C=C2/C(C)=C(CC(=O)NCc3ccccc3)c3cc(F)ccc32)cc1`, the CC50 is 1.52 µM in assay [1], 16.4 µM in assay [2] and 3.61 µM in assay [3].

For `CC1=C(CC(=O)N(CCCNC(C)C)C(C)C)c2cc(F)ccc2/C1=C\c1ccc([S+](C)[O-])cc1` (centres undefined), the values for the CC50 in assay [1], in assay [2] and in assay [3] were 16.3 µM, 48.3 µM and over 50 µM, respectively.

Turning to `CC1=C(CC(=O)N(C)CCN(C)S(=O)(=O)c2ccccc2)c2cc(F)ccc2/C1=C\c1ccc([S+](C)[O-])cc1` (centres undefined), the CC50 in assay [1] came out at 6.09 µM; in assay [2] it was 8.2 µM; in assay [3], 12.2 µM.

As to `CSc1ccc(/C=C2/C(C)=C(CC(=O)N(C)CCN(C)S(=O)(=O)c3cccc4c(N(C)C)cccc34)c3cc(F)ccc32)cc1`, the CC50 in assay [1], in assay [2] and in assay [3] was over 50 µM throughout.

In the case of `CCN(CC)CCN(CC)C(=O)CC1=C(C)/C(=C/c2ccc([S+](C)[O-])cc2)c2ccc(F)cc21` (centres undefined), the CC50 in assay [1] is 18.4 µM; in assay [2], over 50 µM; in assay [3], over 50 µM.

For `CCN(CC)CCNC(=O)CC1=C(C)/C(=C/c2nc3ccccc3s2)c2ccc(F)cc21`, the CC50 in assay [1] was 1.12 µM; in assay [2] it was 4.48 µM; in assay [3], 3.54 µM.

Regarding `CC1=C(CC(=O)N(C)CCN(C)S(=O)(=O)c2cccc3c(N(C)C)cccc23)c2cc(F)ccc2/C1=C\c1ccc([S+](C)[O-])cc1` (centres undefined), the 50% cytotoxic concentration (CC50) is 10.6 µM in assay [1], 9.2 µM in assay [2] and over 50 µM in assay [3].

As for `CSc1ccc(/C=C2/C(C)=C(CC(=O)N(C)CCN(C)S(=O)(=O)c3ccc(C)cc3)c3cc(F)ccc32)cc1`, the CC50 is 12.9 µM in assay [1], over 50 µM in assay [2] and over 50 µM in assay [3].

As to `CCN(CC)CCNC(=O)CC1=C(C)/C(=C/c2cc(OC)c(OC)c(OC)c2)c2ccc(F)cc21`, the CC50 in assay [1] was 5.42 µM; in assay [2] it was 13.9 µM; in assay [3], 12.3 µM.

Consider `CNCCCN(C)C(=O)CC1=C(C)/C(=C/c2ccc([S+](C)[O-])cc2)c2ccc(F)cc21` (centres undefined), for which the CC50 in assay [1], in assay [2] and in assay [3] was over 50 µM in each case.

Consider `CCN(CC)CCNC(=O)CC1=C(C)/C(=C/c2ccc([S+](C)[O-])cc2)c2ccc(F)cc21` (centres undefined), for which the figures for the CC50 in assay [1], in assay [2] and in assay [3] were 19.8 µM, over 50 µM and over 50 µM, respectively.

In the case of `CC1=C(CC(=O)NCCN(C)C)c2cc(F)ccc2/C1=C\c1ccncc1`, the CC50 in assay [1] amounted to 6.89 µM; in assay [2], 28.9 µM; in assay [3] it was 18.1 µM.

For `CCS(=O)(=O)N(C)CCN(C)C(=O)CC1=C(C)/C(=C/c2ccc(SC)cc2)c2ccc(F)cc21`, the CC50 was 4.2 µM in assay [1], 14.3 µM in assay [2] and 10.1 µM in assay [3].

Turning to `COc1cc(/C=C2/C(C)=C(CC(=O)NCCCN(C)C)c3cc(F)ccc32)cc(OC)c1OC`, the CC50 stood at 6.08 µM in assay [1], 13 µM in assay [2] and 10.8 µM in assay [3].

With `COc1cc(/C=C2/C(C)=C(CC(=O)N(C)CCN(C)C)c3cc(F)ccc32)cc(OC)c1OC`, the figures for the CC50 in assay [1], in assay [2] and in assay [3] were 4.68 µM, 11.4 µM and 10.8 µM, respectively.

Consider `CSc1ccc(/C=C2/C(C)=C(CC(=O)N3CCNCC3)c3cc(F)ccc32)cc1`, for which the CC50 came to 2.47 µM in assay [1], 6.5 µM in assay [2] and 3.69 µM in assay [3].

In the case of `CCN(CC)CCCNC(=O)CC1=C(C)/C(=C/c2ccc([S+](C)[O-])cc2)c2ccc(F)cc21` (centres undefined), the CC50 in assay [1] is 27.1 µM; in assay [2], over 50 µM; in assay [3], over 50 µM.

In the case of `CSc1ccc(/C=C2/C(C)=C(CC(=O)NCc3ccc(N(C)C)cc3)c3cc(F)ccc32)cc1`, the CC50 in assay [1], in assay [2] and in assay [3] was over 50 µM in each case.

Regarding `CNCCN(C)C(=O)CC1=C(C)/C(=C/c2ccc([S+](C)[O-])cc2)c2ccc(F)cc21` (centres undefined), the CC50 in assay [1] was 34.5 µM; in assay [2], over 50 µM; in assay [3] it was over 50 µM.

Take `CSc1ccc(/C=C2/C(C)=C(CC(=O)N3CCN(C)CC3)c3cc(F)ccc32)cc1`: the figures for the CC50 in assay [1], in assay [2] and in assay [3] were 4.29 µM, 13.4 µM and 11.5 µM, respectively.

For the compound `COc1cc(/C=C2/C(C)=C(CC(=O)N3CCC[C@H]3CN3CCCC3)c3cc(F)ccc32)cc(OC)c1OC`, the values for the CC50 in assay [1], in assay [2] and in assay [3] were 4.22 µM, 12.3 µM and 11.1 µM, respectively.

Take `CC1=C(CC(=O)N2CCN(CCCN(C)C)CC2)c2cc(F)ccc2/C1=C\c1ccc([S+](C)[O-])cc1` (centres undefined): the CC50 in assay [1] was 23.8 µM; in assay [2] it was over 50 µM; in assay [3], 46.2 µM.

For `COC(=O)[C@H](C)NC(=O)CC1=C(C)/C(=C/c2ccc(SC)cc2)c2ccc(F)cc21`, the CC50 in assay [1] is 23.9 µM; in assay [2], over 50 µM; in assay [3], 38.9 µM.

For `CC1=C(CC(=O)N(C)CCN(C)S(=O)(=O)c2ccc(C)cc2)c2cc(F)ccc2/C1=C\c1ccc([S+](C)[O-])cc1` (centres undefined), the CC50 is 6.18 µM in assay [1], 11 µM in assay [2] and 17.8 µM in assay [3].

Regarding `CCN(CCN(C)C)C(=O)CC1=C(C)/C(=C/c2ccc(SC)cc2)c2ccc(F)cc21`, the results for the CC50 in assay [1], in assay [2] and in assay [3] were 1.36 µM, 5.07 µM and 3.96 µM, respectively.

Consider `CC1=C(CC(=O)NCCC(C)C)c2cc(F)ccc2/C1=C\c1nc2ccccc2s1`, for which the results for the CC50 in assay [1], in assay [2] and in assay [3] were over 50 µM, over 50 µM and 24.2 µM, respectively.

Take `CC1=C(CC(=O)N2CCN(c3ccncc3)CC2)c2cc(F)ccc2/C1=C\c1ccc([S+](C)[O-])cc1` (centres undefined): the CC50 turned out to be 9.2 µM in assay [1], 21.9 µM in assay [2] and 22.7 µM in assay [3].

On to `CC1=C(CC(=O)NCc2ccco2)c2cc(F)ccc2/C1=C\c1ccc([S+](C)[O-])cc1` (centres undefined), for which the figures for the CC50 in assay [1], in assay [2] and in assay [3] were 1 µM, over 50 µM and 2.73 µM, respectively.

`CCNCCCN(CC)C(=O)CC1=C(C)/C(=C/c2ccc([S+](C)[O-])cc2)c2ccc(F)cc21` (centres undefined): the CC50 is 17.5 µM in assay [1], over 50 µM in assay [2] and over 50 µM in assay [3].

For the origin of these results see ChEMBL document CHEMBL4043244, “Diverse amide analogs of sulindac for cancer treatment and prevention” (Bioorg Med Chem Lett, 2017).
